Data set [1] has as its system E6SM. Briefly: Minimum cytotoxic concentration that caused a microscopically detectable alteration of cell morphology in E6SM Cell Culture. The format is functional. Conditions: Homo sapiens.
For data set [2], the system named is E6SM. The data set is described as follows: Effective concentration required to reduce vaccinia virus plaque formation by 50% in E6SM Cell Culture. The class given is functional, cell-based. To be noted: Homo sapiens. A digest of the protocol:
(§1)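 Confluent E6SM cell cultures in microtiter trays were infected with 20 PFU for a 1 h adsorption period, then washed free of residual virus and incubated with serial compound dilutions (400, 200, 100, ... μg/mL). Plaque formation was read when cytopathicity was complete in virus controls. […] The TK-deficient HSV-1 line refers to HSV-1/TK⁻ ACVʳ.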

Data set [3] deals with HEL. Briefly: Effective concentration required to reduce CMV davis strain virus plaque formation by 50% in HEL cell culture. The class given is functional, cell-based, Cytomegalovirus. Conditions: Homo sapiens. A digest of the protocol: (§2)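 Plaque-reduction assay in confluent HEL cell cultures. After 1 h adsorption of a 20 PFU virus input, residual virus was removed and cells were incubated with graded compound concentrations. Plaques were scored once cytopathicity was complete in untreated infected controls. […] The TK-deficient VZV line refers to strain YS/R.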

For data set [4], the system named is HEL. Briefly: Effective concentration required to reduce CMV AD169 strain virus plaque formation by 50% in HEL cell culture. The format is functional, cell-based, Cytomegalovirus. Conditions: Homo sapiens. In outline:
as §2

Data set [5] relates to E6SM. The data set is described as follows: Effective concentration required to reduce HSV-2 strain G virus plaque formation by 50% in E6SM Cell Culture. The class given is functional, cell-based. Conditions: Homo sapiens. In outline: as §1
The test system of data set [6] is E6SM. The data set is described as follows: Effective concentration required to reduce HSV-1 strain KOS ACV virus plaque formation by 50% in E6SM Cell Culture. The format is functional, cell-based. To be noted: Homo sapiens. A digest of the protocol: as §1
In data set [7] the test system is E6SM. The data set is described as follows: Effective concentration required to reduce HSV-1 strain KOS virus plaque formation by 50% in E6SM Cell Culture. The format is functional, cell-based. Conditions: Homo sapiens. A digest of the protocol: as §1
Data set [8] in a line: Minimum cytotoxic concentration that causes microscopically detectable alteration of cell morphology in HEL cell culture. The format is cell-based. Conditions: human, HEL cells.
Data set [9] concerns HEL. Briefly: Effective concentration required to reduce TK+ (thymidine kinase presence) VZV strain OKA virus plaque formation by 50% in HEL cell culture. The format is functional, cell-based, Human alphaherpesvirus 3. Conditions: Homo sapiens.
Data set [10] concerns HEL. Briefly: Effective concentration required to reduce […] (thymidine kinase deficient) VZV strain 07/1 virus plaque formation by 50% in HEL cell culture. The class given is functional, cell-based, Human alphaherpesvirus 3. Conditions: Homo sapiens.
The test system of data set [11] is HEL. Briefly: Effective concentration required to reduce TK+ (thymidine kinase presence) VZV strain YS virus plaque formation by 50% in HEL cell culture. The format is functional, cell-based, Human alphaherpesvirus 3. To be noted: Homo sapiens.
Data set [12] deals with HEL. The data set is described as follows: Effective concentration required to reduce […] (thymidine kinase deficient) VZV strain YS/R virus plaque formation by 50% in HEL cell culture. The class given is functional, cell-based, Human alphaherpesvirus 3. Conditions: Homo sapiens.
For data set [13], the system named is HEL. Briefly: Effective concentration required to reduce […] (thymidine kinase deficient) VZV strain YS/R virus plaque formation by 50% in HEL cell culture; No complete inhibition. The class given is functional, cell-based, Human alphaherpesvirus 3. Conditions: Homo sapiens. In outline:
as §2

The nature of data set [14]: Cytotoxic concentration required to reduce HEL cell growth by 50%. The class given is cell-based. To be noted: human, HEL cells.

pEC50: −log10 of the molar value. In brackets after ≈: the same amount, converted by molar mass. Where only a bound is given, the exact number is not on record here.

By EC50 is commonly meant the concentration giving half of the maximal effect. Lower therefore signals higher potency in that assay. In general, pEC50 refers to the EC50 on a negative log10 scale, so that one unit is a factor of ten. A word on the CC50: it is the concentration that lowers cell viability or growth by half. Higher therefore signals lower toxicity to the cells.

As to `Nc1nc2c(ncn2COCCO)c(=O)[nH]1` [ACYCLOVIR], in [1], the MCC was > 400 µg/mL. In addition, the EC50 in data set [2] worked out at 0.38 µg/mL (≈ 1.69 µM); in data set [5] it was 0.07 µg/mL (≈ 0.311 µM); in data set [6] it was 48 µg/mL (≈ 213 µM); in data set [7], 0.07 µg/mL (≈ 0.311 µM). In addition, the pEC50 in [3] was < 3.40; in [4], < 3.70.

Regarding `CCc1nn([C@H]2C[C@H](O)[C@@H](CO)S2)c(=O)nc1O`, the MCC in data set [8] was > 40 µM; in data set [1], > 200 µg/mL. Besides, the pEC50 in [9], in data set [10], in [3], in [4], in data set [11] and in data set [12] was < 4.40 each time. For the same compound, the EC50 in data set [2] is > 200 µg/mL; in data set [5], > 200 µg/mL; in data set [6] it was > 200 µg/mL; in [7] it was 120 µg/mL (≈ 439 µM).

On to `Cc1nn([C@H]2C[C@H](O)[C@@H](CO)S2)c(=O)nc1O`, for which the results for the MCC in [8] and in [1] were > 200 µM and > 200 µg/mL, respectively. Also, the pEC50 in data set [9] was 5.60; in data set [10], 4.85; in data set [3], < 3.70; in data set [4], < 3.70; in data set [13] it was ≤ 5.30; in data set [11], 5.39. The EC50 in data set [2] is 2.2 µg/mL (≈ 8.48 µM); in data set [5], 3.2 µg/mL (≈ 12.3 µM); in [6] it was 18 µg/mL (≈ 69.4 µM); in data set [7], 1.3 µg/mL (≈ 5.01 µM). Moreover, in [14], the CC50 came to 166 µM.

Regarding `CC(=O)OC[C@H]1S[C@@H](n2nc(C)c(=S)[nH]c2=O)C[C@@H]1OC(C)=O`, the MCC in data set [8] is > 40 µM; in data set [1], ≥ 40 µg/mL. For the same compound, the pEC50 in data set [9], in [10], in [3], in [4], in [11] and in data set [12] was < 4.40 in each case. Also, the EC50 in [2], in data set [5], in data set [6] and in data set [7] was > 8 µg/mL throughout. Besides, the CC50 in [14] is > 40 µM.

In the case of `O=c1[nH]c(=O)n([C@H]2C[C@H](O)[C@@H](CO)O2)cc1/C=C/Br` [BRIVUDINE], the MCC in data set [1] is > 400 µg/mL. Moreover, the pEC50 is 8.52 in [9]; 4.54 in data set [10]; < 3.40 in [3]; < 3.82 in data set [4]; 8.52 in [11]; 4.25 in [12]. Further, the EC50 in data set [2] was > 400 µg/mL; in data set [5] it was 80 µg/mL (≈ 240 µM); in [6], 16 µg/mL (≈ 48 µM); in data set [7], 0.01 µg/mL (≈ 0.03 µM).

For `Cc1nn([C@H]2C[C@H](O)[C@@H](CO)S2)c(=O)nc1N`, the MCC in data set [8] was > 40 µM; in data set [1] it was > 200 µg/mL. For the same compound, the pEC50 in data set [9], in data set [10], in [3], in data set [4], in data set [11] and in data set [12] was < 4.40 in each case. Besides, the EC50 was 24 µg/mL (≈ 92.9 µM) in data set [2], 24 µg/mL (≈ 92.9 µM) in [5], 120 µg/mL (≈ 465 µM) in [6] and 24 µg/mL (≈ 92.9 µM) in data set [7]. Besides, the CC50 in data set [14] was > 40 µM.

`CCCc1nn([C@H]2C[C@H](O)[C@@H](CO)S2)c(=O)[nH]c1=O`: the MCC in data set [8] was > 40 µM; in data set [1], > 200 µg/mL. For the same compound, the pEC50 in data set [9], in data set [10], in [3], in data set [4], in data set [11] and in data set [12] was < 4.40 each time. The EC50 is > 200 µg/mL in data set [2], > 200 µg/mL in [5], 120 µg/mL (≈ 418 µM) in data set [6] and > 200 µg/mL in [7]. In addition, the CC50 in data set [14] was > 40 µM.

Consider `Cc1nn([C@H]2C[C@H](O)[C@@H](CO)S2)c(=O)[nH]c1=S`, for which the MCC in data set [8] was > 40 µM; in [1], > 200 µg/mL. Further, the pEC50 in data set [9], in [10], in [3], in data set [4], in data set [11] and in data set [12] was < 4.40 each time. Further, the EC50 in data set [2], in [5], in data set [6] and in data set [7] was 120 µg/mL (≈ 436 µM) in each case. Besides, the CC50 in [14] is > 40 µM.

Take `Nc1nc2c(ncn2COC(CO)CO)c(=O)[nH]1` [GANCICLOVIR]: the MCC in data set [8] was > 150 µM; in data set [1] it was > 100 µg/mL. In addition, the EC50 is > 100 µg/mL in data set [2], 0.003 µg/mL (≈ 0.0118 µM) in data set [5], 2.4 µg/mL (≈ 9.4 µM) in [6] and 0.004 µg/mL (≈ 0.0157 µM) in [7]. In addition, the values for the negative logarithm of the EC50 (pEC50) in data set [3] and in [4] were 5.82 and 6.30, respectively. In addition, in data set [14], the CC50 is > 150 µM.

Source of the values: ChEMBL document CHEMBL1138797, “6-azapyrimidine-2'-deoxy-4'-thionucleosides: antiviral agents against TK+ and TK- HSV and VZV strains” (J Med Chem, 2004).
